Laboratory results as given in article PMC8346222 (Science Advances, 2021).
In brackets after ≈: the same amount, converted by molar mass.

Experiments:
Assay in all cases: Minimum inhibitory concentration, broth microdilution
Format in all cases: cell-based
[1] = test system: Escherichia coli ATCC 2452; conditions: ATCC2452, read-out: Minimum inhibitory concentration
Outline: (§1)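 Broth microdilution per CLSI: test agents serially diluted across plates. Inoculum set to 0.5 McFarland, diluted in cation-adjusted Mueller Hinton broth to ~5 × 10^5 CFU/ml, then incubated aerobically at 37°C for 16 to 18 h. Gentamicin and imipenem were run as control antibiotics.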

[2] = test system: Klebsiella pneumoniae NR-41920; conditions: NR41920, read-out: Minimum inhibitory concentration
Outline: as §1

[3] = test system: Escherichia coli ATCC 2469; conditions: ATCC2469, read-out: Minimum inhibitory concentration
Outline: as §1

[4] = test system: Pseudomonas aeruginosa NR-50573; conditions: NR50573, read-out: Minimum inhibitory concentration
Outline: as §1

| MIC [1] | MIC [2] | MIC [3] | MIC [4] | Compound |
| --- | --- | --- | --- | --- |
| > 64 µg/mL | 64 µg/mL (≈ 134 µM) | > 64 µg/mL | 1 µg/mL (≈ 2.09 µM) | CNC(C)C1CCC(N)C(OC2C(N)CC(N)C(OC3OCC(C)(O)C(NC)C3O)C2O)O1 (centres unmarked) [Gentamicin] |
| 16 µg/mL (≈ 53.4 µM) | 8 µg/mL (≈ 26.7 µM) | 16 µg/mL (≈ 53.4 µM) | 1 µg/mL (≈ 3.34 µM) | C[C@@H](O)[C@H]1C(=O)N2C(C(=O)O)=C(SCCN=CN)C[C@H]12 [Imipenem] |
